The results in this text go back to ChEMBL document CHEMBL1138065, “Novel selective inhibitors of neutral endopeptidase for the treatment of female sexual arousal disorder. Synthesis and activity of functionalized glutaramides” (J Med Chem, 2006).

Data set [1] is described as follows: Half life in male rat at 1 mg/kg, iv and po. Details: dose 1 mg/kg, route oral. The class given is ADME, organism-based. The conditions noted are these: in vivo. The essentials:
(§1)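 Jugular-vein-cannulated rats got 1 mg/kg iv (tail vein) or po (gavage). Blood (0.2 mL) was drawn via the catheter into heparin tubes up to 24 h post-dose. Plasma was acidified with phosphoric acid and frozen, then extracted on C18 cartridges. Samples were quantified by LC-MS-MS with positive-ion MRM. Values are mean ± SD of three animals.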

Data set [2] is described as follows: Stability in rat liver microsome. The class given is ADME. The conditions noted are these: liver microsomes, read-out: Stability. (Liver microsomes are vesicles of endoplasmic reticulum, rich in cytochrome P450 enzymes.)
In data set [3] the test system is Rattus norvegicus. The data set can be described thus: Volume of distribution in male rat at 1 mg/kg, iv and po. The class given is ADME, organism-based. Details: dose 1 mg/kg, route oral. Particulars: in vivo. The method, boiled down: as §1
A short description of data set [4]: Percent of unbound ligand in female rat at 1 mg/kg, iv and po. Details: dose 1 mg/kg, route oral. Particulars: in vivo. The class given is ADME, organism-based. The essentials: (§2)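 Fraction unbound in rat plasma was measured at 1 µg/mL by equilibrium dialysis against isotonic Krebs-Ringer bicarbonate buffer, pH 7.4.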
Data set [5] in a line: Percent of unbound ligand in male rat at 1 mg/kg, iv and po. The class given is ADME, organism-based. Details: dose 1 mg/kg, route oral. The conditions noted are these: in vivo. The essentials: as §2
Data set [6] deals with T1, Endothelin-converting enzyme 1 (Homo sapiens, UniProt P42892).
T1 sequence (P42892 whole entry): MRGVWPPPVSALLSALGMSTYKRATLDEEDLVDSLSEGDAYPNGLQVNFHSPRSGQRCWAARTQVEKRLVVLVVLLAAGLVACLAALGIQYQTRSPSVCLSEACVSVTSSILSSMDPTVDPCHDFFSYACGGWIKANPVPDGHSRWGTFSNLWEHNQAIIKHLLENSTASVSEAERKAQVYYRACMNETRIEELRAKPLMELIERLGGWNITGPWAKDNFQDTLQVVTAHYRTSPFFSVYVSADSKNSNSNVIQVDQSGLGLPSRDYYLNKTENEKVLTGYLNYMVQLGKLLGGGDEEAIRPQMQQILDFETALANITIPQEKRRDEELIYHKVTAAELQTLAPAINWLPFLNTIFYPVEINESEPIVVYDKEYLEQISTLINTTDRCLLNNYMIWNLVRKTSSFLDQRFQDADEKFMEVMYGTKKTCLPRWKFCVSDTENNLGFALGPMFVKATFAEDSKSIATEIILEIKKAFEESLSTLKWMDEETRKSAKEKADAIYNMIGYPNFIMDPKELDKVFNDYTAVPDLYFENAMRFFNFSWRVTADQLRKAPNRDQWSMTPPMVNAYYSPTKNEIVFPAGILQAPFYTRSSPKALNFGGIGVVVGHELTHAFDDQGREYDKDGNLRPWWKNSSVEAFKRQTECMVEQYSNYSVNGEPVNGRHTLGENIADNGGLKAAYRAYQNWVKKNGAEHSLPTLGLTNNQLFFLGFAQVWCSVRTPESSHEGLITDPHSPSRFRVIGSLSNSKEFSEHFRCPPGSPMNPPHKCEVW
In words: Inhibition of human ECE1. The method, boiled down: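 Enzyme: recombinant human ECE-1 extracellular domain (aa 73-753), taken from the media of transiently transfected CHO cells. Assay in 100 mM HEPES-KOH pH 7.0/1% DMSO with 1 µM big ET-1, 1 h at 37 °C. Stopped with an equal volume of 10 mM EDTA. ET-1 formed was read by ELISA, with enzyme diluted to give OD ≈1.0. Inhibitors were tested at a range of concentrations as % inhibition.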

Data set [7] in a line: Tmax in female rat at 1 mg/kg, iv and po. The conditions noted are these: in vivo. The class given is ADME, organism-based. Details: dose 1 mg/kg, route oral. The method, boiled down: as §1
For data set [8], the system named is Rattus norvegicus. In words: Volume of distribution in female rat at 1 mg/kg, iv and po. The class given is ADME, organism-based. Details: dose 1 mg/kg, route oral. Particulars: in vivo. The essentials:
as §1

Data set [9] can be described thus: Cmax in male rat at 1 mg/kg, iv and po. Particulars: in vivo. Details: dose 1 mg/kg, route oral. The class given is ADME, organism-based. The method, boiled down: as §1
Data set [10] in a line: Apparent permeability from basolateral to apical side of the Caco-2 cell membrane at pH 7.4 at 25 uM. The class given is ADME, cell-based. Particulars: human, Caco-2, pH 7.4. (Caco-2 monolayers are a common model of the intestinal barrier.)
Data set [11] can be described thus: Oral bioavailability in male rat at 1 mg/kg, iv and po. The class given is ADME, organism-based. Particulars: in vivo. The method, boiled down: as §1
A short description of data set [12]: Oral bioavailability in female rat at 1 mg/kg, iv and po. The class given is ADME, organism-based. Particulars: in vivo. The essentials:
as §1

Data set [13] is described as follows: Cmax in female rat at 1 mg/kg, iv and po. The class given is ADME, organism-based. The conditions noted are these: in vivo. Details: dose 1 mg/kg, route oral. The essentials: as §1
A short description of data set [14]: Apparent permeability from apical to basolateral side of the Caco-2 cell membrane at pH 7.4 at 25 uM. The class given is ADME, cell-based. The conditions noted are these: human, Caco-2, pH 7.4.
Data set [15] concerns the target T2, Neprilysin (Oryctolagus cuniculus, UniProt P08049).
T2 sequence (P08049 whole entry): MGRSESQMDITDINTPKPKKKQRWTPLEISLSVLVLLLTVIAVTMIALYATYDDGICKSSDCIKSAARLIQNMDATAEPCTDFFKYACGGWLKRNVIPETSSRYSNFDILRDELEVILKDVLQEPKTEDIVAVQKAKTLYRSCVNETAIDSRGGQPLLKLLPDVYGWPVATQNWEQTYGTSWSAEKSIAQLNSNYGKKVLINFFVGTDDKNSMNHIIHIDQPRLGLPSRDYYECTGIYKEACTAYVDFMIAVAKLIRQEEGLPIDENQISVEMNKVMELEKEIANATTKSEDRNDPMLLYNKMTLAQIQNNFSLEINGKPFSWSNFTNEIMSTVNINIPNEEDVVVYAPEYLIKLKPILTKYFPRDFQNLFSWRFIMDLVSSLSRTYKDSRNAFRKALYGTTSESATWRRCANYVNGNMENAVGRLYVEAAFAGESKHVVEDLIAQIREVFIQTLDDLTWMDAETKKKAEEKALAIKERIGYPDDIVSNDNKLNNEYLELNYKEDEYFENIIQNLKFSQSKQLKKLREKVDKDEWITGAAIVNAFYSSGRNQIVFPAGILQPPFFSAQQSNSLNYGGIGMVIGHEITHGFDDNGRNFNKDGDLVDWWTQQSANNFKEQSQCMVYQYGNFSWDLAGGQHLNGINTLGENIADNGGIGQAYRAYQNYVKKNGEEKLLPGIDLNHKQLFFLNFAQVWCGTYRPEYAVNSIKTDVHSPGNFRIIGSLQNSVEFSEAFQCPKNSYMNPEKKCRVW
The data set can be described thus: Inhibition of rabbit NEP. The method, boiled down:
(§3)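 Fluorogenic substrate o-aminobenzoyl-D-Arg-Arg-Leu-ethylenediamine-2,4-dinitrophenyl in 50 mM Tris·Cl pH 7.4 (inhibitor dilutions with 4% DMSO). Enzyme was diluted to ≤10% conversion; incubation 1 h at 37 °C, stopped with phosphoramidon. 10-point half-log dilution series, duplicate points.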

The target in data set [16] is T3, Neprilysin (Rattus norvegicus, UniProt P07861).
T3 sequence (P07861 whole entry): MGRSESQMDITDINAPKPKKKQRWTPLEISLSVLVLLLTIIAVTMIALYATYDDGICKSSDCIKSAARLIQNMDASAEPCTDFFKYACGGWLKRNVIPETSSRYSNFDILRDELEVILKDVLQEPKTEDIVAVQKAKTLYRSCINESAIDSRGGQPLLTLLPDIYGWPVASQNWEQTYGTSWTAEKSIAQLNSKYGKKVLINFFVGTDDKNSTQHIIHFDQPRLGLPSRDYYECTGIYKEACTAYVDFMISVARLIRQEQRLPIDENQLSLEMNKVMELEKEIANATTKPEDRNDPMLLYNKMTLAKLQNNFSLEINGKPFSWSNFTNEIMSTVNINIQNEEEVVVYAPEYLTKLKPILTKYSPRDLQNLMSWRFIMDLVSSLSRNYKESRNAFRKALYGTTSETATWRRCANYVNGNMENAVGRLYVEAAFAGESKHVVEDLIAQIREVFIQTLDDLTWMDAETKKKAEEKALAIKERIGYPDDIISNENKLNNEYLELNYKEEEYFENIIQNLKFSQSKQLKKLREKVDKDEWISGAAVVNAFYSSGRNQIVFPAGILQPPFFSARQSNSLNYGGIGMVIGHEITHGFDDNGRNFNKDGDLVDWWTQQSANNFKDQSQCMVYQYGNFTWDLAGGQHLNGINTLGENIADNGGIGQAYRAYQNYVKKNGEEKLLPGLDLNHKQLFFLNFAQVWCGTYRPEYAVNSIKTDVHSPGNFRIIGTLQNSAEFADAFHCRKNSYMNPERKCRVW
The data set can be described thus: Inhibition of rat NEP. The method, boiled down:
as §3

Data set [17] in a line: Tmax in male rat at 1 mg/kg, iv and po. The class given is ADME, organism-based. Details: dose 1 mg/kg, route oral. The conditions noted are these: in vivo. The method, boiled down:
as §1

The nature of data set [18]: Half life in female rat at 1 mg/kg, iv and po. The class given is ADME, organism-based. Details: dose 1 mg/kg, route oral. The conditions noted are these: in vivo. The essentials: as §1
Data set [19] is described as follows: Stability in human liver microsome at 1 uM in presence of 0.5 uM CYP. The class given is ADME. The conditions noted are these: liver microsomes, read-out: Stability. The method, boiled down:
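Substrate disappearance in human liver microsomes, 1 µM compound, 0.5 µM CYP.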

Data set [20] can be described thus: Lipophilicity, LogD at pH 7.4. The class given is physicochemical. The conditions noted are these: buffer. The method, boiled down: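 Partition measured between 1-octanol and water at pH 7.4.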

As for `CCC[C@H](CC1(C(=O)Nc2nnc(CC)s2)CCCC1)C(=O)O`, the half-life in [1] is 1.7 h; in data set [2], above 2 h; in [18], 2.1 h. The Vdss in data set [3] came to 0.4 L/kg; in data set [8], 0.9 L/kg. Moreover, the figures for the Fu in [4] and in [5] were 13% and 10.6%, respectively. Besides, the values for the IC50 in data set [6], in data set [15] and in data set [16] were above 3 µM, 0.0102 µM and 0.0143 µM, respectively. Further, the Tmax in [7] and in data set [17] was 1 h throughout. Further, the Cmax (usually the highest concentration seen after dosing) turned out to be 1180 ng/mL in data set [9] and 1460 ng/mL in [13]. In addition, the Papp B→A (as a rule, the apparent permeability from the basolateral to the apical side of a cell layer) at 25 µM in data set [10] came to 14 ×10⁻⁶ cm/s. Also, the bioavailability came to 103% in data set [11] and 131% in data set [12]. The Papp A→B (commonly how fast a substance crosses the layer from the apical side) at 25 µM in [14] is 9 ×10⁻⁶ cm/s. Also, in data set [19], the half-life at 1 µM is above 2 h.
`CCCC(CC1(C(=O)NC2(CO)Cc3ccccc3C2)CCCC1)C(=O)O` (racemic) had a half-life in [1] of 2 h. Moreover, the Vdss in data set [3] amounted to 3.9 L/kg. The Cmax in [9] came out at 311 ng/mL. Besides, the bioavailability in data set [11] stood at 108%. Also, the log distribution coefficient (logD) – broadly, the decadic logarithm of the distribution of all forms, ionised or not, between an organic phase and buffer at a given pH – in [20] came out at 1.1. For the same compound, in data set [17], the Tmax (as a rule, the time from dosing to the highest level) amounted to 0.25 h.
In [20], `CCCC(CC1(C(=O)Nc2nnc(CC)s2)CCCC1)C(=O)O` (racemic) displayed a logD of 0.5.
Take `CCC[C@@H](CC1(C(=O)Nc2nnc(CC)s2)CCCC1)C(=O)O`: the IC50 – broadly, the concentration at which inhibition is half-maximal – in [6] is above 3 µM.
As for `CCC[C@H](CC1(C(=O)NC2(CO)Cc3ccccc3C2)CCCC1)C(=O)O`, the results for the half-life in data set [1] and in data set [2] were 1.5 h and above 2 h, respectively. Moreover, the Vdss in data set [3] was determined as 4.7 L/kg. This compound also displayed a Fu in data set [5] of 24.3%. The compound further registered an IC50 in [6] above 3 µM. Moreover, the Cmax in [9] amounted to 233 ng/mL. In data set [10], the Papp B→A at 25 µM was found to be 10 ×10⁻⁶ cm/s. In addition, the bioavailability in data set [11] amounted to 144%. The Papp A→B at 25 µM in [14] turned out to be 6 ×10⁻⁶ cm/s. In addition, in data set [17], the Tmax is 0.25 h. For the same compound, the half-life at 1 µM in data set [19] stood at 1.03 h.
Compound `CCCC(CC1(C(=O)Nc2nnc(C)s2)CCCC1)C(=O)O` (racemic) gave a logD in [20] of 0.1.
As for `CCC[C@H](CC1(C(=O)Nc2nnc(C)s2)CCCC1)C(=O)O`, the IC50 in data set [6] was above 3 µM. Further, the Papp B→A at 25 µM in [10] stood at 2 ×10⁻⁶ cm/s. Besides, in [14], the apical-to-basolateral permeability (Papp A→B) at 25 µM is below 1 ×10⁻⁶ cm/s. Further, the half-life at 1 µM in [19] was above 2 h.
On to `CCC[C@@H](CC1(C(=O)NC2(CO)Cc3ccccc3C2)CCCC1)C(=O)O`, for which the IC50 in [6] is above 3 µM.
